# Laboratory results published in ChEMBL document CHEMBL4513216, “Probing the Open Global Health Chemical Diversity Library for Multistage-Active Starting Points for Next-Generation Antimalarials” (ACS Infect Dis, 2020).
# Test: Toxicity liver stage against HepG2, at 10uM
# Format: cell-based
# Design: test concentration 10 uM, cell line HepG2-A16-CD81EGFP
# Conditions: human, HepG2-A16-CD81EGFP cells; read-out: INHIBITION
# Outline: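 Uninfected HepG2-A16-CD81EGFP cells, 3 × 10^3 per well, 1536-well, plated on prespotted compound at 10 μM final, parasite-free screening media added to match infected plates; puromycin 10 μM positive, DMSO 0.5% negative; run in parallel with 48 h PbLuc assay at 37 °C, 5% CO2; viability by CellTiter-Glo luminescence, normalized to controls.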
row,Compound,cytotoxicity at 10 µM [%]
1,COC(=O)c1ccc2c(-c3ccnc(NCCO)n3)c[nH]c2c1,-12.8
2,O=C(N1CCOCC1)N1CCOC[C@H](Oc2ccc(C(F)(F)F)cc2)C1,1.27
3,COc1ccc(-c2noc([C@@H]3C[C@@H](O)CN3C3CCCCC3)n2)cc1,3.25
4,CC(C)COC(=O)N1[C@@H](c2ccco2)[C@@H](CO)C[C@]12CCCCNC2=O,1.19
5,Cc1cc(O)cc(=O)n1CCCC(=O)Nc1n[nH]c2ccccc12,-10.6
6,COc1ccc(S(=O)(=O)NCC(c2cccn2C)N(C)C)cc1F (stereo not drawn),-0.418
7,CC(O)(CNC(=O)c1c(F)cccc1Cl)C1CC1 (stereo not drawn),-8.87
8,CN(C)CC(=O)N1CCC2(CCN(Cc3cccc(F)c3)CC2)C1,1.11
9,CN(C)Cc1nnc2n1CCN(Cc1cccnc1)C2,-0.588
10,CN(C)C(=O)c1nn(C)c2c1CN(Cc1ccoc1)C2,-6.28
11,Cc1cnc(C(=O)N2CCCC3(CCN(c4cnn(C)c4)C3=O)C2)cn1 (stereo not drawn),-5.79
12,Cn1cc(N2CCC3(CCCN(C(=O)c4ccnn4C)C3)C2=O)cn1 (stereo not drawn),-1.55
13,Cc1nn(C)c2c(N3CCN(C(=O)C(C)C)CC3)ncnc12,6.78
14,CN(CC1(C)COC1)C(=O)c1cc(-c2cnn(C)c2)nc2ccccc12,0.89
15,Cc1c[nH]nc1C1CCN(c2cnccn2)C1 (stereo not drawn),5.3
16,O=C(O)c1ccccc1-c1ccc(CN2CCC(CO)CC2)cn1,2.45
17,CN1CCC(c2nccnc2Nc2cnccn2)CC1,-4.27
18,CC(=O)N1CCC(c2cccc(Oc3ccccc3)n2)CC1,-0.0757
19,COCCN1CCCC(c2ncc(C(=O)N(C)C)c(C)n2)C1 (stereo not drawn),-1.21
20,CC(=O)N1CCOC(c2nc(N(C)C)ncc2-c2cccc(F)c2)C1 (stereo not drawn),-27.5
21,CC(=O)NCC(=O)N1CCC(c2cncc(Oc3cccnc3)n2)CC1,-19.5
22,CN(Cc1ccc(F)cc1)CC1(O)CCN(C(=O)c2ccn(C)n2)C1 (stereo not drawn),-6.41
23,CS(=O)(=O)c1snnc1C1CCCN(Cc2ccncc2)C1 (stereo not drawn),-11.5

row,Compound,cytotoxicity at 10 µM [%]
1,CC1CCCCN1c1nc2c(c(=O)[nH]1)CCN(Cc1ccc(O)cc1)C2 (stereo not drawn),5.74
2,CN(CC1(O)CCCN(c2ccccn2)C1)C(=O)Cc1ccsc1 (stereo not drawn),-1.11
3,COCc1ccccc1C(=O)NS(=O)(=O)CCCC#N,5.24
4,Cn1ccc(C(=O)Nc2nccn2Cc2ccccc2Cl)cc1=O,-1.92
5,CCC(NC(=O)NCc1nncn1CC)c1ccc(OC)cc1 (stereo not drawn),1.97
6,Cc1nn(CC(=O)NCC2(C(N)=O)CCOCC2)c(C)c1Cl,2.83
7,CC(C)CCC(=O)NC(C#N)CC(C)C (stereo not drawn),2.53
8,Cc1nc(CSc2ccc(C(F)(F)F)cn2)no1,-3.38
9,Cc1ccc2c(c1)CCC2NC(=O)N1CCC(C(N)=O)CC1 (stereo not drawn),-4.83
10,Cn1ncc(C(=O)OCC2CCN(c3ccccc3)C2)c1C(F)F (stereo not drawn),-5.44
11,CC(C(=O)Nc1ccnn1C(C)C)N1CCN(Cc2ccon2)CC1 (stereo not drawn),0.72
12,NC(=O)NC(=O)Cn1ccc2sccc2c1=O,0.354
13,OC(CN(Cc1ccccc1)Cc1cscn1)c1cccs1 (stereo not drawn),4.74
14,COCCCN(Cc1ccncc1)c1cc(C)ncn1,3.35
15,CCCS(=O)(=O)NCC(C)c1ccc(F)c(F)c1 (stereo not drawn),-6.82
16,CC(C)S(=O)(=O)c1ccccc1C(=O)NCC1Cc2ccccc2O1 (stereo not drawn),5.87
17,Cc1cc(N2CCC(NCCOc3ccccc3)CC2)nc(C)n1,-6.11
18,Cc1nc(CCNC(C)c2ccc3c(c2)OCCCO3)cs1 (stereo not drawn),3.3
19,CC(=O)Nc1nc(C(=O)NCCOc2cccc(C)c2)cs1,-0.794
20,CNC(=O)c1ccc(OC)c(NCc2noc(-c3cccs3)n2)c1,2.76
21,CC(CNC(=O)c1c[nH]nn1)Oc1ccccc1Br (stereo not drawn),-0.509
22,Cn1cc(N2CCCC(SCc3ccco3)C2=O)cn1 (stereo not drawn),17.3
23,CCCC(=O)NCC(=O)NC(c1ccc(Cl)cc1)C(F)(F)F (stereo not drawn),-3.63

row,Compound,cytotoxicity at 10 µM [%]
1,CN(CCc1ccccn1)C(=O)C(O)c1cc(Cl)cc(Cl)c1 (stereo not drawn),-5.68
2,CC(C)c1ccc(NC(=O)c2ncc(C(N)=O)cc2Cl)cc1,-1.85
3,O=C(CCn1ccc2ccccc21)Nc1ccnn1CC1CCOC1 (stereo not drawn),2.56
4,COc1ccccc1NC(=O)NCc1cn[nH]c1,16.9
5,Cc1ccc(CCCC(=O)N2CCCC(CS(N)(=O)=O)C2)s1 (stereo not drawn),17.9
6,COCCC1(CNC(=O)NCC2CN(C)CCN2C)CCC1 (stereo not drawn),6.35
7,CC(=O)N1CCCC(C(=O)NCCc2ccc(F)c(Br)c2)C1 (stereo not drawn),4.64
8,CCN1CCC(CNCc2cc(OC)ccc2OC)C1 (stereo not drawn),-2
9,Cc1cc(F)ccc1CN1CCCC2(C1)OCCO2,-11.8
10,Cc1nc(Cn2c3c(ccc2=O)CC(N)CC3)cs1 (stereo not drawn),1.88
11,COCCN1CCN(S(=O)(=O)C2CC2)Cc2cccnc21,4.73
12,O=C(NC[C@]12COC[C@H]1CN(Cc1cccc(F)c1)C2)c1ccco1,-66.7
13,CN1C(=O)CC(c2cnn(C)c2)C12CCN(C(=O)c1ccco1)CC2 (stereo not drawn),-75.5
14,CCOCC1CC2(CCN(C(=O)c3cscn3)CC2)CO1 (stereo not drawn),2.42
15,Cc1ccc(N2CCC3(CCN(C(=O)c4ccsc4)CC3)CC2)nn1,2.19
16,Cn1cccc1C(=O)N1CCn2cc(CNC(=O)CC3CC3)nc2C1,3.11
17,NC(=O)[C@H]1CCCN(c2nccc(-c3ccncc3)n2)C1,-5.03
18,CC(C)n1cnnc1CN(C)C1CCCNC1 (stereo not drawn),6.9
19,COC(=O)C1CCCCN1C(=O)c1cn(C/C=C/c2ccccc2)nn1 (stereo not drawn),3.98
20,CCn1c(C2CCN(C(=O)c3cc(CC(C)C)no3)CC2)nn(C)c1=O,-2.51
21,O=C(c1ccc(-c2cn[nH]c2)nc1)N1CCC(N2CCOCC2)CC1,1.38
22,O=C(NCCc1cccs1)N1CCCC2(CCC(=O)N(C3CC3)C2)C1 (stereo not drawn),-7.82
23,C[C@@H]1CN(S(=O)(=O)N2CCCC2)C[C@@]1(O)C1CC1,-5.07

row,Compound,cytotoxicity at 10 µM [%]
1,N[C@H]1CN(C(=O)c2ccc3[nH]c(CO)nc3c2)C[C@@H]1c1ccccc1,-1.82
2,CCN1CC2(CCC1=O)CCN(CCOc1ccc(F)cc1)CC2,4.19
3,O=S(=O)(Cc1ccccc1Cl)NCCCN1CCCC1,-4.54
4,COc1ncc(C2CC(=O)NCc3nc4ccccn4c32)cn1 (stereo not drawn),-9.75
5,CSCC[C@H](N)C(=O)NCc1cc2n(n1)CCCN(C1CCCCC1)C2,-15.3
6,O=C(c1cc(COc2ccc3c(c2)OCO3)[nH]n1)N1CCOCC1,-5.21
7,COCCCn1ccnc1-c1cnc(OC)nc1,-13.6
8,COc1ccc(Cc2nnc(SC)o2)cc1OC,-13.8
9,Cc1c(NC(=O)c2noc3c2CCCC3)cnn1C,-5.41
10,CC(C)Cc1cc(NC(=O)c2ccccc2)n(C)n1,-3.37
11,Cc1cnc(CN(C)C2CCCN(Cc3noc(C4CC4)n3)C2)cn1 (stereo not drawn),-2.13
12,Cc1cnn(C2CN(CC(=O)NCCc3c[nH]c4ccccc34)C2)c1,-4.01
13,CC(=O)N1CCCN(C(=O)CCc2c(C)nc3ccnn3c2C)CC1,-3.12
14,N#Cc1ccccc1N1CCCN(C(=O)NCc2cc[nH]n2)CC1,0.428
15,CC(=O)N(Cc1noc(C2CC2)n1)C1CCN(Cc2ccccn2)C1 (stereo not drawn),-5.72
16,Cc1ccc(Cl)cc1N1CCC(CNC(=O)Cn2cccn2)C1 (stereo not drawn),-6.72
17,Cc1nccn1CCCC(=O)N1CCCN(c2cccnn2)CC1,-9.35
18,CC(=O)N(Cc1ncc(C)o1)C1CCN(Cc2ccccc2C#N)C1 (stereo not drawn),-15.5
19,CC(C)c1nc(C2CCCN(C(=O)c3nccn4ccnc34)C2)no1 (stereo not drawn),-12.7
20,CCc1nnc(C2Cc3ccccc3CN2Cc2nc(C)no2)o1 (stereo not drawn),-7.78
21,CN(C)c1cc(CNC(=O)c2cccnc2O)ccn1,-5.26
22,CCOc1ccccc1-c1noc(CN2CCOC(CN(C)C)C2)n1 (stereo not drawn),-5
23,CC1CN(C)CCN1C(=O)c1ccn(-c2cccc(Cl)c2)n1 (stereo not drawn),-26.3

row,Compound,cytotoxicity at 10 µM [%]
1,CC(C)C(Sc1nnc(C2CC2)n1C1CC1)C(=O)NCc1cccnc1 (stereo not drawn),-11.2
2,O=C(c1ccc(Cl)c(Cl)c1)N1CCCC(n2cncn2)C1 (stereo not drawn),-5.16
3,Cc1ccc(S(=O)(=O)N2CCOc3ccccc32)cc1C(=O)O,-0.524
4,CC(C)n1ccnc1CN1CCCN(C(=O)c2cccnc2O)CC1,1.74
5,CCc1nc(C2CCCN2CCc2ccccn2)no1 (stereo not drawn),-7.03
6,CCOc1nnc(CN2CCOC(CNc3cccnn3)C2)s1 (stereo not drawn),1.82
7,CCn1cnnc1CNC(=O)NC(C)C(C)C (stereo not drawn),-6.15
8,CCCN(Cc1cccnc1)C1CC(C)(C)NC(C)(C)C1,-4.47
9,Cc1cc(C)c(N(CC(O)CNCc2ccco2)S(C)(=O)=O)c(C)c1 (stereo not drawn),-12.5
10,CN(C)[C@@H]1CCN(c2ncc(F)cn2)[C@H]1Cc1cccnc1,2.53
11,CCOC(=O)CN1CC(c2nc(-c3ccsc3)no2)C1,-12.3
12,CN(C)CCN1C(=O)CCC12CCCN(C(=O)N(C)C)CC2 (stereo not drawn),4.56
13,CN1CCOC2(CCCN(C(=O)C3CCCCC3)C2)C1 (stereo not drawn),-6.66
14,O=C1[C@@H]2CCN(Cc3ccccn3)C[C@@H]2OCCN1c1ccccc1,-73.7
15,O=C(C1CC1)N1CCC2(CCN2Cc2ccc(F)cc2)C1 (stereo not drawn),1.55
16,O=C(c1n[nH]c2c1CN(C1CCOC1)CC2)N1CCOCC1 (stereo not drawn),4.88
17,CN(C)C(=O)CN1C(=O)CCC12CCN(Cc1cccs1)CC2,-2.6
18,Cc1ccc(CC(=O)N2Cc3nccn3CC(CN(C)C)C2)cc1 (stereo not drawn),-9.58
19,Cn1cc(CN2CC[C@@H]3[C@@H]2CCN3C(=O)c2cccc(F)c2)cn1,-66.4
20,O=C1CC2(CCN(CC3CCOC3)CC2)c2ccccc2N1CC1CC1 (stereo not drawn),-9.61
21,O=C(N[C@@H]1C[C@@H]2CC[C@H]1C2)C1(Oc2ccc(Cl)cc2)CCNCC1,-5.26
